This note sets out measurements from ChEMBL document CHEMBL1165973, “Design, synthesis and antibacterial activity of novel andrographolide derivatives” (Bioorg Med Chem, 2010).

Test [1] concerns Pseudomonas aeruginosa PAO1. Kind of test: Inhibition of Pseudomonas aeruginosa PAO1 quorum sensing assessed as inhibition of pycocyanin production at 0.5 mM after 24 hrs by spectrometry. In outline: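 PAO1 grown overnight in LB, washed in fresh medium and diluted to OD600 0.05. Aliquots were grown 24 h in tubes with compound at 0.5 mM. Pyocyanin was extracted from filtered culture supernatant and quantified by a published method. Significance versus untreated control was set at P < 0.05.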

The next test deals with Pseudomonas aeruginosa. Kind of test: Antibacterial activity at Pseudomonas aeruginosa PAO1 at 2 mM. The format is functional, organism-based.
Test [2] deals with Pseudomonas aeruginosa PAO1. Kind of test: Inhibition of Pseudomonas aeruginosa PAO1 quorum sensing assessed as inhibition of protease production at 0.5 mM after 10 hrs by colorimetric method. The method in brief: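 PAO1 grown overnight at 37 °C in PB medium ([…]), washed, diluted to OD600 0.05 and grown to midlog. Cells were washed again, reset to OD600 0.05 and cultured 10 h with compound at 0.5 mM. Filtered supernatant was incubated with azocasein in 10 mM Tris pH 7.2 and 1 mM CaCl₂ for 4 h at 37 °C with agitation, then quenched with NaOH and centrifuged.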

Each structure is given as a SMILES string. Active and inactive are the calls of the source. No cut-off for these calls is given here.

With `C=C1CC[C@@H]2[C@](C)(CO)[C@H](O)CC[C@@]2(C)[C@@H]1C/C=C1/C(=O)OC[C@H]1OC(=O)/C=C/C1CCCCC1`, the inhibition result in test [1] and in test [2] was “Active” throughout. Also, in the test on Pseudomonas aeruginosa, the result was inactive. Consider `C=C1CC[C@@H]2[C@](C)(CO)[C@H](O)CC[C@@]2(C)[C@@H]1C/C=C1/C(=O)OC[C@H]1OC(=O)CCCCCCC`, for which the inhibition entry in test [1] is “Active”. In addition, in the test with Pseudomonas aeruginosa, the result was inactive. For `C=C1CC[C@@H]2[C@](C)(CO)[C@H](O)CC[C@@]2(C)[C@@H]1C/C=C1/C(=O)OC[C@H]1OC(=O)CCCC` the same measures were “Active” and “inactive”. Take `C=C1CC[C@@H]2[C@](C)(CO)[C@H](O)CC[C@@]2(C)[C@@H]1C/C=C1/C(=O)OC[C@H]1OC(=O)/C=C/C`: the inhibition entry in test [1] and in test [2] was “Active” each time. Besides, in the test with Pseudomonas aeruginosa, the outcome was inactive. `C=C1CC[C@@H]2[C@](C)(CO)[C@H](O)CC[C@@]2(C)[C@@H]1C/C=C1/C(=O)OC[C@H]1OC(=O)CCCCC`: the inhibition result in test [1] and in test [2] was “Active” throughout. Moreover, the outcome in the test with Pseudomonas aeruginosa was inactive.

Take `C=C1CC[C@@H]2[C@](C)(CO)[C@H](O)CC[C@@]2(C)[C@@H]1C/C=C1/C(=O)OC[C@H]1OC(=O)/C=C/c1ccco1`: the inhibition result in test [1] and in test [2] was “Active” in each case. For the same molecule, in the test with Pseudomonas aeruginosa, the outcome was inactive. As for `C=C1CC[C@@H]2[C@]3(C)COC(C)(C)O[C@@H]3CC[C@@]2(C)[C@@H]1C/C=C1/C(=O)OC[C@H]1OC(=O)CCCCCCC`, the result in the test with Pseudomonas aeruginosa was inactive. For `C=C1CC[C@@H]2[C@](C)(CO)[C@H](O)CC[C@@]2(C)[C@@H]1C/C=C1/C(=O)OC[C@H]1OC(=O)CC12CC3CC(CC(C3)C1)C2`, the inhibition entry in test [1] and in test [2] was “Active” in each case. The outcome in the test with Pseudomonas aeruginosa was inactive. Consider `C=C1CC[C@@H]2[C@](C)(CO)[C@H](O)CC[C@@]2(C)[C@@H]1C/C=C1/C(=O)OC[C@H]1OC(=O)CCCCCCCCCCC`, for which the inhibition entry in test [1] and in test [2] was “Active” each time. For the same molecule, the outcome in the test with Pseudomonas aeruginosa was inactive.

Turning to `C=C1CC[C@@H]2[C@]3(C)COC(C)(C)O[C@@H]3CC[C@@]2(C)[C@@H]1C/C=C1/C(=O)OC[C@H]1OC(=O)/C=C/C`, the result in the test on Pseudomonas aeruginosa was inactive.

`C=C1CC[C@@H]2[C@](C)(CO)[C@H](O)CC[C@@]2(C)[C@@H]1C/C=C1/C(=O)OC[C@H]1OC(=O)CCCCC1CCCC1`: the inhibition result in test [1] and in test [2] was “Active” in each case. Also, the outcome in the test with Pseudomonas aeruginosa was inactive. Regarding `C=C1CC[C@@H]2[C@](C)(CO)[C@H](O)CC[C@@]2(C)[C@@H]1C/C=C1/C(=O)OC[C@H]1O`, the inhibition entry in test [1] was “Active”.

Take `C=C1CC[C@@H]2[C@]3(C)COC(C)(C)O[C@@H]3CC[C@@]2(C)[C@@H]1C/C=C1/C(=O)OC[C@H]1OC(=O)/C=C/C1CCCCC1`: the result with Pseudomonas aeruginosa was inactive. Still for that read-out and setting: under `C=C1CC[C@@H]2[C@]3(C)COC(C)(C)O[C@@H]3CC[C@@]2(C)[C@@H]1C/C=C1/C(=O)OC[C@H]1OC(=O)CCCCCCCCCCC` stands “inactive”. Turning to `C=C1CC[C@@H]2[C@]3(C)COC(C)(C)O[C@@H]3CC[C@@]2(C)[C@@H]1C/C=C1/C(=O)OC[C@H]1OC(=O)/C=C/c1ccco1`, the result in the test with Pseudomonas aeruginosa was inactive. On to `C=C1CC[C@@H]2[C@]3(C)COC(C)(C)O[C@@H]3CC[C@@]2(C)[C@@H]1C/C=C1/C(=O)OC[C@H]1OC(=O)CCCC1CCCC1`, for which, in the test on Pseudomonas aeruginosa, the result was inactive. In the case of `C=C1CC[C@@H]2[C@](C)(CO)[C@H](O)CC[C@@]2(C)[C@@H]1C/C=C1/C(=O)OC[C@H]1OC(=O)CCCC[C@H]1CCSS1`, the inhibition entry in test [1] and in test [2] was “Active” each time.

As to `C=C1CC[C@@H]2[C@]3(C)COC(C)(C)O[C@@H]3CC[C@@]2(C)[C@@H]1C/C=C1/C(=O)OC[C@H]1OC(=O)C12CC3CC(CC(C3)C1)C2`, the result in the test with Pseudomonas aeruginosa was inactive. For `C=C1CC[C@@H]2[C@]3(C)COC(C)(C)O[C@@H]3CC[C@@]2(C)[C@@H]1C/C=C1/C(=O)OC[C@H]1OC(=O)CCCCC`, the outcome in the test with Pseudomonas aeruginosa was inactive.

Consider `C=C1CC[C@@H]2[C@]3(C)COC(C)(C)O[C@@H]3CC[C@@]2(C)[C@@H]1C/C=C1/C(=O)OC[C@H]1OC(=O)CCCC`, for which, in the test on Pseudomonas aeruginosa, the result was inactive.
